Laboratory results taken from article PMC8200842 (The Journal of General Physiology, 2021).
“And” between values parts separate entries of the source, which are not always exact repeats. Equal values may be shown once. Read-outs that look alike come from different tables or passages of the source. Marks after values point to notes of the source that are not given here.

Columns and labels:
Type in all cases: binding
D55C MelBSt mutant = D55C MelBSt mutant (Salmonella typhimurium, UniProt P30878, D55C); test: Thermal denaturation by CD spectroscopy; details: D55C MelBSt 10 µM, component at 50 mM in CD buffer, ellipticity at 210 nm
WT MelBSt = WT MelBSt (Salmonella typhimurium, UniProt P30878); test: Thermal denaturation by CD spectroscopy; details: for 10% unfolding / 50% unfolding (Tm) / 90% unfolding: WT MelBSt 10 µM, component at 50 mM in CD buffer, ellipticity at 210 nm; for denaturation completed faster than in the absence of salt / ΔTm: WT MelBSt; for denaturation completed faster than in the absence of salt: above 60°C, nonspecific salt effect; for ΔTm: difference in Tm compared with apo
In short: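 Samples sat in a 1-mm cuvette. Ellipticity at 210 nm was recorded from 25–80°C at 1°C intervals, ramping 1°C/min, and expressed as percent unfolded. Tm is the half-maximal ellipticity decrease by curve fitting. Data are SEM; unpaired t test, P<0.05.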

MelBSt = MelBSt (Salmonella typhimurium, UniProt P30878); details: for ΔΔH: from 15°C to 30°C
[1] = MelBSt with 100 mM NaCl (MelBSt/Na^+ binary complex), 15°C
[2] = MelBSt with 100 mM NaCl (MelBSt/Na^+ binary complex), 20°C
[3] = MelBSt with 100 mM NaCl (MelBSt/Na^+ binary complex), 25°C
[4] = MelBSt with 100 mM NaCl (MelBSt/Na^+ binary complex), 30°C
[5] = MelBSt with 100 mM NaCl (MelBSt/Na^+ binary complex), 35°C
[6] = apo MelBSt, range over 15°C, 20°C, 25°C and 30°C
[7] = binding to MelBSt/Na^+ binary complex
[8] = MelBSt with 50 mM melibiose (MelBSt/Mel binary complex), 15°C
[9] = MelBSt with 50 mM melibiose (MelBSt/Mel binary complex), 20°C
[10] = MelBSt with 50 mM melibiose (MelBSt/Mel binary complex), 25°C
[11] = MelBSt with 50 mM melibiose (MelBSt/Mel binary complex), 30°C
[12] = binding to MelBSt/Mel binary complex

[K+] [K^+]
10% unfolding (D55C MelBSt mutant): 46.51 ± 0.71 °C | 50% unfolding (Tm) (D55C MelBSt mutant): 56.15 ± 0.16 °C | 90% unfolding (D55C MelBSt mutant): 65.07 ± 0.06 °C | 10% unfolding (WT MelBSt): 46.06 ± 0.02 °C | 50% unfolding (Tm) (WT MelBSt): 53.34 ± 0.04 °C | 90% unfolding (WT MelBSt): 59.94 ± 0.69 °C | denaturation completed faster than in the absence of salt (WT MelBSt): 4–5 °C | ΔTm (WT MelBSt): 0.05 ^d (>0.05 ^e) °C

OC[C@H]1O[C@H](OCC2O[C@@H](O)[C@H](O)[C@@H](O)[C@@H]2O)[C@H](O)[C@@H](O)[C@H]1O (stereo partly shown) [Mel, melibiose]
50% unfolding (Tm) (D55C MelBSt mutant): >80 °C | Entropy change (−TΔS) (MelBSt; [1]): -9.61 ± 0.67 kJ/mol | Free energy change (ΔG) (MelBSt; [1]): -16.43 ± 0.03 kJ/mol | Kd (MelBSt; [1]): 1050 ± 10 µM | ΔH (MelBSt; [1]): -6.46 ± 0.43 kJ/mol | Entropy change (−TΔS) (MelBSt; [2]): -7.37 ± 0.99 kJ/mol | Free energy change (ΔG) (MelBSt; [2]): -17.09 ± 0.40 kJ/mol | Kd (MelBSt; [2]): 950 ± 130 µM | ΔH (MelBSt; [2]): -9.72 ± 0.59 kJ/mol | Entropy change (−TΔS) (MelBSt; [3]): -4.75 ± 0.26 kJ/mol | Free energy change (ΔG) (MelBSt; [3]): -16.71 ± 0.03 kJ/mol | Kd (MelBSt; [3]): 1180 ± 10 µM | ΔH (MelBSt; [3]): -11.97 ± 0.23 kJ/mol | Entropy change (−TΔS) (MelBSt; [4]): -2.98 ± 0.31 kJ/mol | Free energy change (ΔG) (MelBSt; [4]): -16.55 ± 0.07 kJ/mol | Kd (MelBSt; [4]): 1410 ± 40 µM | ΔH (MelBSt; [4]): -13.57 ± 0.24 kJ/mol | Entropy change (−TΔS) (MelBSt; [5]): -1.09 ± 0.23 kJ/mol | Free energy change (ΔG) (MelBSt; [5]): -16.23 ± 0.20 kJ/mol | Kd (MelBSt; [5]): 1780 ± 140 µM | ΔH (MelBSt; [5]): -15.16 ± 0.44 kJ/mol | Entropy change (−TΔS) (MelBSt; apo MelBSt (main buffer), 15°C): 14.64 ± 4.30 kJ/mol | Free energy change (ΔG) (MelBSt; apo MelBSt (main buffer), 15°C): -11.27 ± 0.27 kJ/mol | Kd (MelBSt; apo MelBSt (main buffer), 15°C): 9150 ± 1060 µM | ΔH (MelBSt; apo MelBSt (main buffer), 15°C): -25.91 ± 4.58 kJ/mol | ΔH (MelBSt; apo MelBSt (main buffer), 15°C, listed as melibiose): -25.91 kJ/mol | Entropy change (−TΔS) (MelBSt; apo MelBSt (main buffer), 20°C): 11.92 ± 4.97 kJ/mol | Free energy change (ΔG) (MelBSt; apo MelBSt (main buffer), 20°C): -11.34 ± 0.26 kJ/mol | Kd (MelBSt; apo MelBSt (main buffer), 20°C): 9590 ± 1010 µM | ΔH (MelBSt; apo MelBSt (main buffer), 20°C): -23.26 ± 5.23 kJ/mol | Entropy change (−TΔS) (MelBSt; apo MelBSt (main buffer), 25°C): 8.35 ± 6.71 kJ/mol | Free energy change (ΔG) (MelBSt; apo MelBSt (main buffer), 25°C): -11.29 ± 0.58 kJ/mol | Kd (MelBSt; apo MelBSt (main buffer), 25°C): 10800 ± 2490 µM | ΔH (MelBSt; apo MelBSt (main buffer), 25°C): -19.64 ± 6.13 kJ/mol | Entropy change (−TΔS) (MelBSt; apo MelBSt (main buffer), 30°C): 5.59 ± 5.66 kJ/mol | Free energy change (ΔG) (MelBSt; apo MelBSt (main buffer), 30°C): -10.81 ± 0.22 kJ/mol | Kd (MelBSt; apo MelBSt (main buffer), 30°C): 13800 ± 1180 µM | ΔH (MelBSt; apo MelBSt (main buffer), 30°C): -16.40 ± 5.45 kJ/mol | ΔH (MelBSt; apo MelBSt (main buffer), 30°C, listed as melibiose): -16.40 kJ/mol | ΔΔH (MelBSt; apo MelBSt): ~10 kJ/mol | Kd (MelBSt; [6]): 9000 to 13000 µM | binding free energy ΔG (MelBSt; [6]): -11.27 to -10.81 kJ/mol | −ΔSConf (MelBSt; [7]): 59.86 J/mol·K | −ΔSMix (MelBSt; [7]): 33.00 J/mol·K | −ΔSSolv (MelBSt; [7]): −108.78 J/mol·K | −ΔSSum at °25 C (MelBSt; [7]): −15.92 J/mol·K | −ΔSConf (MelBSt; binding to apo MelBSt): −169.20 J/mol·K | −ΔSMix (MelBSt; binding to apo MelBSt): 33.00 J/mol·K | −ΔSSolv (MelBSt; binding to apo MelBSt): 164.61 J/mol·K | −ΔSSum at °25 C (MelBSt; binding to apo MelBSt): 28.41 J/mol·K | ΔCp (MelBSt; binding to apo MelBSt, slope of ΔH versus temperature 15-30°C): 643.01 ± 26.92 J/mol·K | 10% unfolding (WT MelBSt): 45.95 ± 0.47 °C | 50% unfolding (Tm) (WT MelBSt): 54.07 ± 0.07 °C | 90% unfolding (WT MelBSt): 64.24 ± 0.42 °C | ΔTm (WT MelBSt): 0.78 (<0.05) °C

[Na+] [Na^+]
10% unfolding (D55C MelBSt mutant): 46.35 ± 0.25 °C | 50% unfolding (Tm) (D55C MelBSt mutant): 56.75 ± 0.25 °C | 90% unfolding (D55C MelBSt mutant): 66.51 ± 0.31 °C | Entropy change (−TΔS) (MelBSt; [8]): -12.59 ± 0.26 kJ/mol | Free energy change (ΔG) (MelBSt; [8]): -23.29 ± 0.20 kJ/mol | Kd (MelBSt; [8]): 60 ± 10 µM | ΔH (MelBSt; [8]): -10.70 ± 0.06 kJ/mol | Entropy change (−TΔS) (MelBSt; [9]): -8.11 ± 0.03 kJ/mol | Free energy change (ΔG) (MelBSt; [9]): -23.24 ± 0.17 kJ/mol | Kd (MelBSt; [9]): 70 ± 10 µM | ΔH (MelBSt; [9]): -15.14 ± 0.15 kJ/mol | Entropy change (−TΔS) (MelBSt; [10]): -3.82 ± 0.03 kJ/mol | Free energy change (ΔG) (MelBSt; [10]): -22.55 ± 0.82 kJ/mol | Kd (MelBSt; [10]): 120 ± 40 µM | ΔH (MelBSt; [10]): -18.74 ± 0.80 kJ/mol | Free energy change (ΔG) (MelBSt; [11]): -22.95 ± 0.74 kJ/mol | Kd (MelBSt; [11]): 120 ± 30 µM | ΔH (MelBSt; [11]): -22.17 ± 0.52 kJ/mol | difference in apo MelBSt binding affinities between Na^+ and melibiose (MelBSt; apo MelBSt): at least 20 fold | Entropy change (−TΔS) (MelBSt; apo MelBSt (main buffer), 15°C): 17.56 ± 1.30 kJ/mol | Free energy change (ΔG) (MelBSt; apo MelBSt (main buffer), 15°C): -18.18 ± 0.39 kJ/mol | Kd (MelBSt; apo MelBSt (main buffer), 15°C): 510 ± 80 µM | ΔH (MelBSt; apo MelBSt (main buffer), 15°C): -35.75 kJ/mol and -35.75 ± 0.90 kJ/mol | Entropy change (−TΔS) (MelBSt; apo MelBSt (main buffer), 20°C): 10.06 ± 0.02 kJ/mol | Free energy change (ΔG) (MelBSt; apo MelBSt (main buffer), 20°C): -18.13 ± 0.49 kJ/mol | Kd (MelBSt; apo MelBSt (main buffer), 20°C): 600 ± 100 µM | ΔH (MelBSt; apo MelBSt (main buffer), 20°C): -28.20 ± 0.43 kJ/mol | Entropy change (−TΔS) (MelBSt; apo MelBSt (main buffer), 25°C): 3.65 ± 0.31 kJ/mol | Free energy change (ΔG) (MelBSt; apo MelBSt (main buffer), 25°C): -18.46 ± 0.42 kJ/mol | Kd (MelBSt; apo MelBSt (main buffer), 25°C): 590 ± 120 µM | ΔH (MelBSt; apo MelBSt (main buffer), 25°C): -22.11 ± 0.80 kJ/mol | Entropy change (−TΔS) (MelBSt; apo MelBSt (main buffer), 30°C): -1.98 ± 1.62 kJ/mol | Free energy change (ΔG) (MelBSt; apo MelBSt (main buffer), 30°C): -18.00 ± 0.22 kJ/mol | Kd (MelBSt; apo MelBSt (main buffer), 30°C): 790 ± 70 µM | ΔH (MelBSt; apo MelBSt (main buffer), 30°C): -16.02 kJ/mol and -16.02 ± 1.40 kJ/mol | ΔΔH (MelBSt; apo MelBSt): ~20 kJ/mol | −ΔSConf (MelBSt; [12]): 148.74 J/mol·K | −ΔSMix (MelBSt; [12]): 33.00 J/mol·K | −ΔSSolv (MelBSt; [12]): −194.56 J/mol·K | −ΔSSum at °25 C (MelBSt; [12]): −12.82 J/mol·K | −ΔSConf (MelBSt; binding to apo MelBSt): −354.89 J/mol·K | −ΔSMix (MelBSt; binding to apo MelBSt): 33.00 J/mol·K | −ΔSSolv (MelBSt; binding to apo MelBSt): 334.13 J/mol·K | −ΔSSum at °25 C (MelBSt; binding to apo MelBSt): 12.24 J/mol·K | 10% unfolding (WT MelBSt): 49.07 ± 0.28 °C | 50% unfolding (Tm) (WT MelBSt): 54.83 ± 0.03 °C | 90% unfolding (WT MelBSt): 60.06 ± 0.29 °C | denaturation completed faster than in the absence of salt (WT MelBSt): 4–5 °C | ΔTm (WT MelBSt): 1.54 (<0.05) °C
